ChEMBL document CHEMBL4002590, “Design and Synthesis of a Pan-Janus Kinase Inhibitor Clinical Candidate (PF-06263276) Suitable for Inhaled and Topical Delivery for the Treatment of Inflammatory Diseases of the Lungs and Skin” (J Med Chem, 2017)
Calls of active or inactive are those of the source. The calls are words filed in the database; no cut-off is given here.

Experiments:
JAK1/TYK2 (Homo sapiens) = JAK1/TYK2 (Homo sapiens) (UniProt P23458+P29597)
[1] = Plasma protein binding in dog at 0.1 mg/kg, iv administered as 30 mins infusion; format: ADME, organism-based, Canis lupus familiaris; details: read-out: PPB
Rattus norvegicus [2] = test: Toxicity in iv dosed rat for 7 days; format: organism-based; details: in vivo, 168 h
Method in brief: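 Exploratory 7-day intravenous toxicology studies in rat and dog; margins expressed over total plasma AUC relative to projected exposure at a 200 μg human lung dose.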

hERG (KCNH2) = hERG (KCNH2) (Homo sapiens, UniProt Q12809); test: Inhibition of human ERG at 1 uM
Method in brief: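 hERG potassium current measured with compound at 1 μM.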

[3] = target: T1, Tyrosine-protein kinase JAK3 (Homo sapiens, UniProt P52333); test: Inhibition of GST tagged human recombinant JAK3 catalytic domain expressed in baculovirus using peptide substrate preincubated for 60 mins followed by substrate addition and measured after 60 mins by microfluidic assay
T1 sequence (P52333 whole entry): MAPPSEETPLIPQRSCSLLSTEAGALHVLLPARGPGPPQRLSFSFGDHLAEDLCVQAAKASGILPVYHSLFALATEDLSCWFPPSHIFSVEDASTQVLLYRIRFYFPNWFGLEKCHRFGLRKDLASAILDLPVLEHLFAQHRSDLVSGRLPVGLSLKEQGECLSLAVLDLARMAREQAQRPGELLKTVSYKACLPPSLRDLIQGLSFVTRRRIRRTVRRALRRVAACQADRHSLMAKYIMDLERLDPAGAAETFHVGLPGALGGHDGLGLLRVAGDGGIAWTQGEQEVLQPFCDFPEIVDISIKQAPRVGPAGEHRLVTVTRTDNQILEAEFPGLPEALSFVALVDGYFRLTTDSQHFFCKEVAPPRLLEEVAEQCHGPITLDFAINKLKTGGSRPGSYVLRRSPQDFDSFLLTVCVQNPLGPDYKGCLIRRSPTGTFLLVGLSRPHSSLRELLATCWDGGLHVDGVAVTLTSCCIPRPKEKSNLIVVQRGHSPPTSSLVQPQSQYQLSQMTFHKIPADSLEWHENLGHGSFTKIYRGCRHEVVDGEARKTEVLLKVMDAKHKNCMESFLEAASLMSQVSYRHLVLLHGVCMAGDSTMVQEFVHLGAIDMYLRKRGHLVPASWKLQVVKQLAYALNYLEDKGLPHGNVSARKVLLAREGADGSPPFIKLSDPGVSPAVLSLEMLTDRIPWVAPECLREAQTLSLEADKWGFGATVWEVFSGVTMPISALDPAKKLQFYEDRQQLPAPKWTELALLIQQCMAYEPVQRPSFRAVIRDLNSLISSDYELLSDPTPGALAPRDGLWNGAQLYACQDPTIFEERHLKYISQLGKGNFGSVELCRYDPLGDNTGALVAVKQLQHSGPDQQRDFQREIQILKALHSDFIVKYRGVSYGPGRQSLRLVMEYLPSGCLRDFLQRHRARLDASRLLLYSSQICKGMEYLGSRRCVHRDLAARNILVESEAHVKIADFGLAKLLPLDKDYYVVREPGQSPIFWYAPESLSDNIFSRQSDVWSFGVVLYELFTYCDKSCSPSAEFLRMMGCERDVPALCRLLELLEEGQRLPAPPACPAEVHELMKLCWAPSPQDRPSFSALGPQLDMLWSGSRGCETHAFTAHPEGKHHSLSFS
Method in brief: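 Caliper microfluidic assay of peptide-substrate phosphorylation by the relevant JAK enzyme, run at 1 mM ATP; IC50 values are geometric means of at least three determinations.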

Salmonella typhimurium = test: Genotoxicity in Salmonella typhimurium by Ames test; format: toxicity; details: salmonella enterica subsp. enterica serovar typhimurium
Rattus norvegicus [4] = test: Intrinsic clearance in rat at 0.5 mg/kg, iv; format: ADME, organism-based; details: in vivo
Janus Kinase (JAK) = Janus Kinase (JAK) (Homo sapiens, UniProt P52333+P23458+O60674+P29597)
Mus musculus [5] = test: In vivo inhibition of JAK2/TYK2 in Balb/c mouse model of IL-23 induced inflammation assessed as reduction of ear swelling pretreated topically as 4 % solution bid on ear for 12 consecutive days followed by IL-23 stimulation at 2 hrs post compound treatment on day 2, 4, 7, 9 and 11; format: functional
Method in brief: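 Mouse ear dermal model: compound applied topically as a 4% solution in propylene glycol 30, PEG400 30, dimethyl isosorbide 10, glycerin 25.9, BHA 0.1 (% wt/wt); repeated IL-23 ear injections, with ear swelling followed over 11 days.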

Mus musculus [6] = test: In vivo inhibition of JAK2 homodimer in Balb/c mouse assessed as inhibition of GM-CSF induced STAT5 phosphorylation in blood at 100 ug, it for 12 consecutive days; format: functional
Method in brief: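 After i.t. dosing in mouse, GM-CSF-induced phosphorylated STAT5 measured in blood; percent inhibition ± 95% CI from geometric means versus vehicle groups; N = 3.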

[7] = target: 5-hydroxytryptamine receptor 7 (Homo sapiens) (UniProt P34969); test: Antagonist activity at recombinant human 5-HT7 receptor expressed in CHO cells assessed as inhibition of serotonin-induced cAMP accumulation at 10 uM after 30 mins by HTRF method relative to control; format: functional, cell-based
[8] = target: Tyrosine-protein kinase Lck (Homo sapiens) (UniProt P06239); test: Inhibition of recombinant human Lck kinase expressed in insect Sf21 cells at 10 uM using Ulight-Poly GAT[EAY(1:1:1)]n as substrate after 10 mins by LANCE assay
Method in brief: (§1)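 Single-point screen at 10 μM within a broad panel of radioligand binding and enzyme inhibition assays covering receptors, transporters, enzymes and ion channels.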

Mus musculus [9] = test: In vivo receptor occupancy at JAK1 in Balb/c mouse lungs at 10 to 100 ug, it measured after 4 hrs; format: functional, organism-based
Method in brief: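 JAK1 target occupancy in mouse lung measured over time after i.t. administration of 10 μg or 100 μg.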

[10] = target: Acetylcholinesterase (Homo sapiens) (UniProt P22303); test: Inhibition of recombinant human acetylcholinesterase expressed in HEK-293 cells at 10 uM using acetylthiocholine substrate after 30 mins by photometry; format: cell-based
Method in brief: as §1

JAK2/JAK1 (Homo sapiens) = JAK2/JAK1 (Homo sapiens) (UniProt P23458+O60674)
[11] = Plasma protein binding in rat at 0.5 mg/kg, iv; format: ADME, organism-based; details: read-out: PPB

Chain of hERG (KCNH2) (Q12809 whole entry): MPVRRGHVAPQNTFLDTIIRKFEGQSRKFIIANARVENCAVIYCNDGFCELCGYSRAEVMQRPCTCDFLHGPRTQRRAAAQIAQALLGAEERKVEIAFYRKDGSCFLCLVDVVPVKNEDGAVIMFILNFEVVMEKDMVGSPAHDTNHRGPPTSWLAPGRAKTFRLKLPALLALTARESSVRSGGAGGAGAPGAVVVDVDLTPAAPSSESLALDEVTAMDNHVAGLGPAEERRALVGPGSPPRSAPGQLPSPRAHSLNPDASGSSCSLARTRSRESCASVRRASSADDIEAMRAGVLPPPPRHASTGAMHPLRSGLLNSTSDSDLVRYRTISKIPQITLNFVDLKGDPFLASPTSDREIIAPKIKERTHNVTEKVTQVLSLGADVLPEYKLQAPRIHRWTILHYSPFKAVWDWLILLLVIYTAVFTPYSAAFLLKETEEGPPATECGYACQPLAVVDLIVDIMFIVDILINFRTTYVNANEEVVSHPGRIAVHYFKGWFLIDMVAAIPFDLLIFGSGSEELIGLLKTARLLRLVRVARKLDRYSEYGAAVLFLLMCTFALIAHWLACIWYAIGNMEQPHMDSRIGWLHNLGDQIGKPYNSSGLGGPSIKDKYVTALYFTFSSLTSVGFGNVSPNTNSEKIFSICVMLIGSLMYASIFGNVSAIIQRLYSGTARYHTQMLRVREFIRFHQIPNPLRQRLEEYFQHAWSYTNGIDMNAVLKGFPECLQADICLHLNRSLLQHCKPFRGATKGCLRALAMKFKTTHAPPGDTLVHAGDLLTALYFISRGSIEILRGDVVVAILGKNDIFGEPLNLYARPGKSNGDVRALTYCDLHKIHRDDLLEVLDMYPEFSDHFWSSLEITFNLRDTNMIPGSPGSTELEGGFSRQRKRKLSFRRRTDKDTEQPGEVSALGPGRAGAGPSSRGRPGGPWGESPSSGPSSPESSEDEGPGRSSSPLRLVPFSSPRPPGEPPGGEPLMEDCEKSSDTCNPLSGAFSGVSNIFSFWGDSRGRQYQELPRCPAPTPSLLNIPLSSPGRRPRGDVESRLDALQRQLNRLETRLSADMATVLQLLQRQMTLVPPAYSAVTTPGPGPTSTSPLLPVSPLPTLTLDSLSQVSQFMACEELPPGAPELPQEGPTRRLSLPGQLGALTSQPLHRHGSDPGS
Chain of Acetylcholinesterase (Homo sapiens) (P22303 whole entry): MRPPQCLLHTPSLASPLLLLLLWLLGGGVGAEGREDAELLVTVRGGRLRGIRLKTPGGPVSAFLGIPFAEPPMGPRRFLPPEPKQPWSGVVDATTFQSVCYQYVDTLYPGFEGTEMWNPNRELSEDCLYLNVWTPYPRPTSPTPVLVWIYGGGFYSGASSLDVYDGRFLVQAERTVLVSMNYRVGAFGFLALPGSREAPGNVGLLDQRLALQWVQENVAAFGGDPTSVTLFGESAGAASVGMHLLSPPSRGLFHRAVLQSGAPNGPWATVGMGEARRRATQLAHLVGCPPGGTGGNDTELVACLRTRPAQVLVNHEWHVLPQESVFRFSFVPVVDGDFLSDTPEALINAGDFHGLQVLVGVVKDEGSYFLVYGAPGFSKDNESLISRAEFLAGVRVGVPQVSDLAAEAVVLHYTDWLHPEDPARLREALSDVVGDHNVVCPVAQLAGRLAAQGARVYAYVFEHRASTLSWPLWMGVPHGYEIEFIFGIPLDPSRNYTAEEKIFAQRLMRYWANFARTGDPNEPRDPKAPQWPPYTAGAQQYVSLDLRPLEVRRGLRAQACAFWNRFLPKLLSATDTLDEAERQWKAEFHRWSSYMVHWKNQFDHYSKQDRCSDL
Chain of Tyrosine-protein kinase Lck (Homo sapiens) (P06239 2-509 limits assumed): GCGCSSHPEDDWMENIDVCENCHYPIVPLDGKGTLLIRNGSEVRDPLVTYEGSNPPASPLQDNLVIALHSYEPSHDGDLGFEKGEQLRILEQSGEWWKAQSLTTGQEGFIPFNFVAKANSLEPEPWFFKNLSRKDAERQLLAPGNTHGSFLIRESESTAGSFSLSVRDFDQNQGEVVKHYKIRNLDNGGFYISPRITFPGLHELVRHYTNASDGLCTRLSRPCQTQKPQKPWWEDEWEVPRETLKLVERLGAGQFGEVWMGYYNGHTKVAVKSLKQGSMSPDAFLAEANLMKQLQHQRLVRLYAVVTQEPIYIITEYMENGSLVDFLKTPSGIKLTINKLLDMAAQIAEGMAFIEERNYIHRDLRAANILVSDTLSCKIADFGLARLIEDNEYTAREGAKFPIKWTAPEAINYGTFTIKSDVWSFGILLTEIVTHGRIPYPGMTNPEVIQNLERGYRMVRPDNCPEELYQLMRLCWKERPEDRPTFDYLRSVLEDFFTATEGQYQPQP
Chain of 5-hydroxytryptamine receptor 7 (Homo sapiens) (P34969 whole entry): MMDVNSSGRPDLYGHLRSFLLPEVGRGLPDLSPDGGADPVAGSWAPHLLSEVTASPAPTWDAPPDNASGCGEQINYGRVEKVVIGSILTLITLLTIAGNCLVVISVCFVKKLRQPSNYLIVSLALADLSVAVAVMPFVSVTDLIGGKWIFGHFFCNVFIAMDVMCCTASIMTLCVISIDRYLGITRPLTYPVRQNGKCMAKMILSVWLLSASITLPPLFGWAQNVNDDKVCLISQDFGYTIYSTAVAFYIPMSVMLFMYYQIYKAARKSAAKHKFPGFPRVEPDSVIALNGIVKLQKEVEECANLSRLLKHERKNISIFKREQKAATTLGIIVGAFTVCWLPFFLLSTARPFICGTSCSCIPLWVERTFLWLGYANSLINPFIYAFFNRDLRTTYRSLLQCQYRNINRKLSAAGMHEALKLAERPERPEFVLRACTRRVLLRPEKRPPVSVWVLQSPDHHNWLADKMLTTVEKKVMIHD

## CCc1cc(O)c(F)cc1-c1ccc2c(-c3nc4c([nH]3)CCN(C(=O)c3cnc(N5CCCCC5)cn3)C4)n[nH]c2c1
JAK1/TYK2 (Homo sapiens)
  fIC50: 0.62 nM
[1]
  fraction unbound at 0.5 h: ≤ 0.001
Rattus norvegicus [2]
  Activity: Non-Toxic
hERG (KCNH2)
  inhibition at 1 µM: < 1%
[3]
  IC50: 0.0599 µM
Salmonella typhimurium
  Activity: Non-Toxic
Rattus norvegicus [4]
  CL: 2.88 L/h/kg
Janus Kinase (JAK)
  T1/2: > 6 h
Mus musculus [5]
  inhibition (INH): 48%
Mus musculus [6]
  inhibition (INH): <50%
[7]
  inhibition: > 50%
[8]
  inhibition: > 50%
Mus musculus [9]
  Activity: Active
[10]
  inhibition: > 50%
JAK2/JAK1 (Homo sapiens)
  fIC50: 2.1 nM
[11]
  fraction unbound: ≤ 0.001
